Reference: ChEMBL document CHEMBL3860061, “A Novel Parkinson's Disease Drug Candidate with Potent Anti-neuroinflammatory Effects through the Src Signaling Pathway” (J Med Chem, 2016)
The source made the active and inactive calls. No cut-off for these calls is given here.

Columns and labels:
[1] = target: Proto-oncogene tyrosine-protein kinase Src (Mus musculus) (UniProt P05480); assay: Inhibition of Src signaling pathway in mouse BV2 cells assessed as suppression of LPS-induced NO release at […] preincubated for 1 hr followed by LPS addition measured after 24 hrs relative to control by Griess assay; assay type: cell-based; settings: BV-2
[2] = target: Proto-oncogene tyrosine-protein kinase Src (Mus musculus, UniProt P05480); assay: Inhibition of Src in mouse BV2 cells assessed as suppression of LPS-induced NO release preincubated for 1 hr followed by LPS addition measured after 24 hrs by Griess assay; assay type: cell-based, BV-2
In short: (§1)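 BV-2 cells in DMEM/10% FBS, plated at 5×10^3 per well. After 24 h, treated at 100, 50, 10, 5, 1 and 0.1 µM; 1 h later LPS 300 ng/mL added. After another 24 h, nitrite in the medium measured by Griess assay.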

[3] = system: Mus musculus; assay: Hepatotoxicity in ICR mouse at 1000 mg/kg administered through oral gavage for 14 consecutive days; assay type: toxicity, organism-based; settings: in vivo
In short: (§2)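 Mice dosed by oral gavage at 250, 500 and 1000 mg/kg for 14 consecutive days. General condition monitored throughout; liver and kidney clinical chemistry assessed.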

[4] = target: Proto-oncogene tyrosine-protein kinase Src (Rattus norvegicus) (UniProt Q9WUD9); assay: Inhibition of Src in Sprague-Dawley rat primary mixed mesecephalic neuron/glial cells assessed as suppression of LPS-induced IL-1beta expression at 10 uM preincubated for 1 hr followed by LPS challenge measured after 5 hrs by ELISA
In short: (§3)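 Mixed mesencephalic neuron/glia cultures from E14 Sprague-Dawley rats, used at 7 days. Agent at 10 µM added 1 h before LPS 100 ng/mL; IL-1β and TNF-α in medium measured by ELISA after 5 h, n = 6.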

[5] = target: Proto-oncogene tyrosine-protein kinase Src (Rattus norvegicus) (UniProt Q9WUD9); assay: Inhibition of Src in Sprague-Dawley rat primary mixed mesecephalic neuron/glial cells assessed as suppression of LPS-induced TNFalpha expression at 10 uM preincubated for 1 hr followed by LPS challenge measured after 5 hrs by ELISA; in short: as §3
[6] = target: Proto-oncogene tyrosine-protein kinase Src (Rattus norvegicus) (UniProt Q9WUD9); assay: Inhibition of SRC in Sprague-Dawley rat primary mixed mesecephalic neuron/glial cells assessed as protection against LPS-induced dopaminergic neuro-toxicity by measuring TH expression at 10 uM preincubated for 1 hr followed by LPS challenge measured after 7 days by Western blot analysis
In short: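 Mixed mesencephalic neuron/glia cultures from E14 Sprague-Dawley rats, used at 7 days. Agent at 10 µM added 1 h before LPS 100 ng/mL; TH measured by Western blot after 7 days, n = 4.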

[7] = Drug uptake in ICR mouse plasma at 50 mg/kg, ig after 5 mins by LC/MS/MS analysis; assay type: ADME, organism-based; settings: in vivo, po
[8] = target: Voltage-gated inwardly rectifying potassium channel KCNH2 (Homo sapiens, UniProt Q12809); assay: Inhibition of human ERG by whole cell voltage clamp assay
In short: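 Whole-cell voltage clamp. Internal solution: KCl 130 mM, MgCl2 1 mM, EGTA 5 mM, ATP-Mg 5 mM, HEPES 10 mM, pH 7.2. Bath: NaCl 137, CaCl2 1.8, KCl 4, MgCl2 1, glucose 5, HEPES 10 mM, pH 7.4. From a holding potential of −70 mV, 2-s steps to 50 mV in 10 mV increments every 15 s; tail current recorded on a 2-s step from +50 to −40 mV.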

[9] = Toxicity in ICR mouse assessed as mortality administered through oral gavage; assay type: organism-based; settings: in vivo
[10] = system: Mus musculus; assay: Nephrotoxicity in ICR mouse at 1000 mg/kg administered through oral gavage for 14 consecutive days; assay type: toxicity, organism-based; settings: in vivo; in short: as §2
[11] = target: Proto-oncogene tyrosine-protein kinase Src (Rattus norvegicus) (UniProt Q9WUD9); assay: Inhibition of Src in Sprague-Dawley rat primary mixed mesecephalic neuron/glial cells assessed as suppression of LPS-induced microglia activation by measuring Iba-1 expression at 10 uM preincubated for 1 hr followed by LPS challenge measured after 24 hrs
[12] = AUC (0 to infinity) in ICR mouse blood at 50 mg/kg, ig up to 8 hrs by LC/MS/MS analysis; assay type: ADME, organism-based; set-up: dose 50 mg/kg, route […], time infinity; settings: in vivo, po
In short: (§4)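 Male ICR mice (22–25 g), fasted 16 h, single intragastric dose of 50 mg/kg. Blood and brain sampled at 5, 15, 30 min and 1, 2, 4, 8 h after decapitation. Plasma spun 4000 rpm 5 min; brain homogenised in saline and spun. Extracts run by LC/MS/MS on C18 columns at 30 °C, isocratic 70% acetonitrile (1% TFA)/30% water, 0.2 mL/min. Mean ± SD, n = 6.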

[13] = Half life in ICR mouse blood at 50 mg/kg, ig up to 8 hrs by LC/MS/MS analysis; assay type: ADME, organism-based; settings: po; in short: as §4
[14] = Cmax in ICR mouse blood at 50 mg/kg, ig up to 8 hrs by LC/MS/MS analysis; assay type: ADME, organism-based; set-up: dose 50 mg/kg, route […]; settings: po; in short: as §4
[15] = AUC (0 to infinity) in ICR mouse brain at 50 mg/kg, ig up to 8 hrs by LC/MS/MS analysis; assay type: ADME, organism-based; set-up: dose 50 mg/kg, route […], time infinity; settings: in vivo, po, BLD = below limit of detection; in short: as §4
[16] = Cmax in ICR mouse brain at 50 mg/kg, ig up to 8 hrs by LC/MS/MS analysis; assay type: ADME, organism-based; set-up: dose 50 mg/kg, route […]; settings: in vivo, po, BLD = below limit of detection; in short: as §4
[17] = target: Proto-oncogene tyrosine-protein kinase Src (Mus musculus) (UniProt P05480); assay: Inhibition of Src signaling pathway in mouse BV2 cells assessed as suppression of LPS-induced NO release at 0.1 to 100 uM preincubated for 1 hr followed by LPS addition measured after 24 hrs relative to control by Griess assay; assay type: cell-based; settings: BV-2; in short: as §1

Chain of Proto-oncogene tyrosine-protein kinase Src (Rattus norvegicus) (Q9WUD9 2-536 limits assumed): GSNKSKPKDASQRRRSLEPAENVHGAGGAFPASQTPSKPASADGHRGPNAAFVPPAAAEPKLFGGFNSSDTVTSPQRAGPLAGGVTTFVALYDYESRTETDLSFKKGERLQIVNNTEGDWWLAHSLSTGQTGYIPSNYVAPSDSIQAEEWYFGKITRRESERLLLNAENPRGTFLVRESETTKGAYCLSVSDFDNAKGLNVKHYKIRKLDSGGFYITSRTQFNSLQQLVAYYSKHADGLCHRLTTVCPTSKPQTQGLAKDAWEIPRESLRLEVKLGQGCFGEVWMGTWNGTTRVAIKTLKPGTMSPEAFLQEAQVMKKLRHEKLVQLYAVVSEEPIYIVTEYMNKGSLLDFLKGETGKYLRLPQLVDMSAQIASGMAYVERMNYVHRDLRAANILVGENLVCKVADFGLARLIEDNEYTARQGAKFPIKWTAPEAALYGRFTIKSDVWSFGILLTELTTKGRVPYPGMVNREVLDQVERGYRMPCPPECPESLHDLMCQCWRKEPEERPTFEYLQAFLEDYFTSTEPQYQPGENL
Chain of Proto-oncogene tyrosine-protein kinase Src (P05480 2-535 limits assumed): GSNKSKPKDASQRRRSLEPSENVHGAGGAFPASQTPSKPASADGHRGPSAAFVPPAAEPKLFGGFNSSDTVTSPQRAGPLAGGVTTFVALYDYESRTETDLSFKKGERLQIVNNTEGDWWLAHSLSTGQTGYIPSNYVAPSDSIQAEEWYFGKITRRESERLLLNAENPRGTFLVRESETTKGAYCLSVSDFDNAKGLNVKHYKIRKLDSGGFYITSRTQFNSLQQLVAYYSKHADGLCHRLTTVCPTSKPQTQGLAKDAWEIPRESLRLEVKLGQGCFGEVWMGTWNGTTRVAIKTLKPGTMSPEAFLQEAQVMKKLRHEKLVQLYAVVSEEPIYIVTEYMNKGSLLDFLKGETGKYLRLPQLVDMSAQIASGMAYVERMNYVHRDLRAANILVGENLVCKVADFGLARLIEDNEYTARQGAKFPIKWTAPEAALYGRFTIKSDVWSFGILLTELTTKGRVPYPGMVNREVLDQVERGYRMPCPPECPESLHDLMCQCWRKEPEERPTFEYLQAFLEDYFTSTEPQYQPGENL
Chain of Proto-oncogene tyrosine-protein kinase Src (Mus musculus) (P05480 2-535 limits assumed): as above
Chain of Voltage-gated inwardly rectifying potassium channel KCNH2 (Q12809 whole entry): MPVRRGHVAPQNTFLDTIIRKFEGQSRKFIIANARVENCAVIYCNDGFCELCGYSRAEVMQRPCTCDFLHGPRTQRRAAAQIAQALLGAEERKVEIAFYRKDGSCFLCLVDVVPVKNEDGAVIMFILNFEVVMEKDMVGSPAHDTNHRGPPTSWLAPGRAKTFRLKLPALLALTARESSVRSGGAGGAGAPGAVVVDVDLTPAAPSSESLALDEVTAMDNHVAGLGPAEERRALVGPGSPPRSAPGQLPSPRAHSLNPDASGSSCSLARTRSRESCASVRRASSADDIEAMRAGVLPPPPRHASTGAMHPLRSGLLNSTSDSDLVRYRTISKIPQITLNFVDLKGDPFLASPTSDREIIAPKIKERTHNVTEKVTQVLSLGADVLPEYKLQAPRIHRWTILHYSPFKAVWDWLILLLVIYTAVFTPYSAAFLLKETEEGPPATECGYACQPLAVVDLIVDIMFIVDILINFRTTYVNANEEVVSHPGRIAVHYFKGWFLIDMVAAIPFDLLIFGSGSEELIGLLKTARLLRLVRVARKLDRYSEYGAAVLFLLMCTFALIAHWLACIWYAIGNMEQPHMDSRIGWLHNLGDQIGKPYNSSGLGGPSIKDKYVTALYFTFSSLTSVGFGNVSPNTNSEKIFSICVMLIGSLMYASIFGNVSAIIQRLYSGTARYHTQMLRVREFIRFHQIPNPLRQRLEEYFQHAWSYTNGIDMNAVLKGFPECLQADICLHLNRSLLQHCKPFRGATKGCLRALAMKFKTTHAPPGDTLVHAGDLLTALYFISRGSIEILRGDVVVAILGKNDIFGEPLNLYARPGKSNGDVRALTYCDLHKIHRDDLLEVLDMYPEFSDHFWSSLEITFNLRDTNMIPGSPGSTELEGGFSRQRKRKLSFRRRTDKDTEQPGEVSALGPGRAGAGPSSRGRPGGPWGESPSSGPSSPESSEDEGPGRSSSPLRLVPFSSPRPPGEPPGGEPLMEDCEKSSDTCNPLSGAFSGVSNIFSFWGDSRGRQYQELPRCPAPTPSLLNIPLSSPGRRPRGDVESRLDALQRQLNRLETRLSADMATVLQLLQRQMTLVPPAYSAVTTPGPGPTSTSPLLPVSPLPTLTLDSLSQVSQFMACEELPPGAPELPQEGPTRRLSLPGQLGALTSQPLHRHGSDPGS

Row | Structure (SMILES) | IC50 [2] | other results
1 | COc1cc(OC)c(CN[C@@H](Cc2cnc[nH]2)C(=O)O)c(OC)c1 | – | inhibition [1]: < 50%
2 | COc1cc(OC)c(CNCC(=O)O)c(OC)c1 | – | inhibition [1]: < 50%
3 | COc1ccc(C(=O)CC(C)C)c(OC[C@@H](O)CNC(C)C)c1 | 25.6 µM | –
4 | CC(C)CC(=O)c1c(O)cc(O)cc1OC[C@H](O)CNC(C)C | – | inhibition [1]: < 50%
5 | CCCCNC(=O)c1c(O)cc(O)cc1O | 37.1 µM | –
6 | CC(C)CC(=O)c1c(O)cc(O)cc1OCC(O)CNC(C)C (stereo not given) | 74 µM | –
7 | COc1cc(OC)c(C(=O)CN2CCOCC2)c(OC)c1 | 32.4 µM | –
8 | COc1cc(O)cc(O)c1C(=O)CC(C)C | 5.8 µM | Activity [3]: Toxic; inhibition [4]: Active; inhibition [5]: Active; inhibition [6]: Active; Drug uptake [7]: Active; inhibition (INH) [8]: Active; LD50 [9]: 2000 mg/kg; Activity [10]: Toxic; inhibition [11]: Active
9 | COc1cc(OC)c(CN[C@@H](C)C(=O)O)c(OC)c1 | 39.1 µM | –
10 | COc1ccc(C(=O)CC(C)C)c(OCC(O)CNC(C)(C)C)c1 (stereo not given) | 138 µM | –
11 | COc1cc(OC)c(C(=O)CN2CCN(C)CC2)c(OC)c1 | 95.3 µM | –
12 | COc1cc(OC)c(CN[C@@H](Cc2ccccc2)C(=O)O)c(OC)c1 | – | inhibition [1]: < 50%
13 | COc1cc(OC)c(CN[C@@H](CCC(=O)O)C(=O)O)c(OC)c1 | 8.4 µM | inhibition [4]: Active; inhibition [5]: Active; inhibition [6]: Active; AUC [12]: 3195.1 µg·L·h; half-life [13]: 1.1 h; Cmax [14]: 1640 ng/mL; AUC [15]: Bld; Cmax [16]: Bld; Drug uptake [7]: Active; inhibition [17]: Active; inhibition [11]: Active
14 | COc1cc(/C=C/C(=O)CC(=O)/C=C/c2ccc(O)c(OC)c2)ccc1O [CURCUMIN] | 2.2 µM | –
15 | COc1ccc(C(=O)CC(C)C)c(OC[C@H](O)CNC(C)(C)C)c1 | 28.2 µM | –
16 | COc1cc(OC)c(C(=O)CC(C)C)c(OC[C@H](O)CNC(C)C)c1 | 41.3 µM | –
17 | COc1cc(OC)c(C(=O)CC(C)C)c(OC[C@H](O)CNC(C)(C)C)c1 | – | inhibition [1]: < 50%
18 | COc1cc(OC)c(C(=O)CC(C)C)c(OC[C@@H](O)CNC(C)C)c1 | 138 µM | –
19 | CCCCC(=O)c1c(O)cc(O)cc1O | 11.2 µM | –
20 | COc1cc(OC)c(C(=O)CC(C)C)c(OC[C@@H](O)CNC(C)(C)C)c1 | 11.2 µM | –
21 | COc1cc(OC)c(C(=O)CC(C)C)c(OC)c1 | 11.1 µM | –
22 | COc1ccc(C(=O)CC(C)C)c(OCC(O)CNC(C)C)c1 (stereo not given) | – | inhibition [1]: < 50%

Row | Structure (SMILES) | IC50 [2] | other results
23 | CN(CCCC(=O)c1c(O)cc(O)cc1O)C1CCCCC1 | 54.8 µM | –
24 | COc1cc(OC)c(C(=O)CC(C)C)c(OCC(O)CNC(C)(C)C)c1 (stereo not given) | 75 µM | –
25 | CC(C)CC(=O)c1c(O)cc(O)cc1OC[C@@H](O)CNC(C)(C)C | 24.1 µM | –
26 | CC(C)NC(=O)c1c(O)cc(O)cc1O | 92.6 µM | –
27 | CC(=O)c1c(O)cc(O)cc1O [2,4,6-TRIHYDROXYACETOPHENONE] | 195 µM | –
28 | COc1ccc(C(=O)CC(C)C)c(OC[C@@H](O)CNC(C)(C)C)c1 | 53.8 µM | –
29 | COc1cc(OC)c(C(=O)CC(C)C)c(OCC(O)CNC(C)C)c1 (stereo not given) | 84.8 µM | –
30 | COc1cc(OC)c(C(=O)CN2CCCCC2)c(OC)c1 | 24.9 µM | –
31 | COc1cc(OC)c(CNC(C)C)c(OC)c1 | – | inhibition [1]: < 50%
32 | COc1ccc(C(=O)CC(C)C)c(O)c1 | 113 µM | –
33 | CC(C)CC(=O)c1c(O)cc(O)cc1OCc1c(-c2ccccc2)no[n+]1[O-] | 8.5 µM | inhibition [4]: Active; inhibition [5]: Active; inhibition [6]: Active; Drug uptake [7]: Active; inhibition [11]: Active
34 | CC(C)CC(=O)c1c(O)cc(O)cc1OCC(O)CNC(C)(C)C (stereo not given) | 21.7 µM | –
35 | CC(C)CC(=O)c1c(O)cc(O)cc1OC[C@H](O)CNC(C)(C)C | 37.3 µM | –
36 | CC(C)CC(=O)c1ccc(O)cc1 | 90.7 µM | –
37 | CC(C)CC(=O)c1c(O)cc(O)cc1OC[C@@H](O)CNC(C)C | – | inhibition [1]: < 50%
38 | COc1cc(OC)c(CN[C@@H](CC(=O)O)C(=O)O)c(OC)c1 | 14.4 µM | inhibition [17]: Active
39 | COc1ccc(C(=O)CC(C)C)c(OC[C@H](O)CNC(C)C)c1 | 40.9 µM | –
40 | COc1cc(O)c(C(=O)CC(C)C)c(OC)c1 | 51.5 µM | –
41 | O=C(CCCN1CCN(c2cccc(Cl)c2)CC1)c1c(O)cc(O)cc1O | – | inhibition [1]: < 50%
42 | CC(C)CC(=O)c1c(O)cc(O)cc1O | 50.6 to 50.7 µM | –
43 | CCN1CCN(CC(=O)c2c(OC)cc(OC)cc2OC)CC1 | 22.7 µM | –
44 | O=C(CCCN1CCCCC1)c1c(O)cc(O)cc1O | 182 µM | –
